Among the data in ChEMBL document CHEMBL4346653, “A2B Adenosine Receptor Antagonists with Picomolar Potency” (J Med Chem, 2019) are Ki, inhibition and Ratio Ki values, retold here.

Usually Ki stands for the equilibrium dissociation constant of an inhibitor or competing ligand from its target. The inhibition is the change of the read-out against control, counted positive when it falls.

One test concerns the target T1, Adenosine receptor A3 (Homo sapiens, UniProt P0DMS8).
T1 sequence (P0DMS8 whole entry): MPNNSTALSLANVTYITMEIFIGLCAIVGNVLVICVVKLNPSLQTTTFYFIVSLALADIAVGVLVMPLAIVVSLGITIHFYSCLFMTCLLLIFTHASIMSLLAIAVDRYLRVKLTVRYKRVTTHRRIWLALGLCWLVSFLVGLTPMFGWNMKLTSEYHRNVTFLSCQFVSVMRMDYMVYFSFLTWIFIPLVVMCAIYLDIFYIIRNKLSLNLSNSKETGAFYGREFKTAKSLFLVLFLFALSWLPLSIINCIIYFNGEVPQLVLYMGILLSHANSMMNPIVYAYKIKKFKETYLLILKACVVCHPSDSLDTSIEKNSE
As to the kind of experiment: Displacement of [3H]PSB-11 from recombinant human A3 adenosine receptor expressed in CHO cell membranes measured after 45 mins in presence of adenosine deaminase by liquid scintillation counting method. In short, it runs like this:
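Competition binding on membranes of cells recombinantly expressing the human receptor (CHO or HEK cells), with tritiated radioligand per subtype: [3H]PSB-603 for A2B, [3H]MSX-2 for A2A, [3H]CCPA for A1, [3H]PSB-11 for A3. Ki ± SEM from n = 3, some from extrapolated curves. Weak binders are reported as % inhibition of radioligand binding at 1 μM.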
In general terms: In a radioligand displacement assay an active substance lowers the binding of a labelled ligand.

Test [1] has as its target T2, Adenosine receptor A3 (Mus musculus) (UniProt Q61618).
T2 sequence (whole entry): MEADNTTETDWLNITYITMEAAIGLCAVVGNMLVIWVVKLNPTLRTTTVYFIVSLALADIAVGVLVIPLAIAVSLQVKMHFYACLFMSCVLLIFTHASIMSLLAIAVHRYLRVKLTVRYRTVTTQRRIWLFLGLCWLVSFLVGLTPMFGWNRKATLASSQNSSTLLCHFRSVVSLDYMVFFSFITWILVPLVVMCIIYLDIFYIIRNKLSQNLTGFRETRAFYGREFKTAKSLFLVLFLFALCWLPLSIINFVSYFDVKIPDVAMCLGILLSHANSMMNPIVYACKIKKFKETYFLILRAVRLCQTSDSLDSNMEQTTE
As to the kind of experiment: Displacement of [3H]NECA from recombinant mouse A3 adenosine receptor expressed in CHO cell membranes at 1 uM measured after 180 mins in presence of adenosine deaminase by liquid scintillation counting method relative to control.

The nature of test [2]: Selectivity ratio of Ki for displacement of [3H]PSB-603 from recombinant mouse A2B adenosine receptor expressed in CHO cell membranes to Ki for displacement of [3H]PSB-603 from recombinant human A2B adenosine receptor expressed in CHO cell membranes.
For the next test, the species on record is Homo sapiens. As to the kind of experiment: Selectivity index, ratio of Ki for displacement of [3H]CCPA from recombinant human A1 adenosine receptor expressed in CHO cell membranes to Ki for displacement of [3H]PSB-603 from recombinant human A2B adenosine receptor expressed in CHO cell membranes.
Another test deals with T3, Adenosine receptor A2b (Mus musculus, UniProt Q60614).
T3 sequence (Q60614 whole entry): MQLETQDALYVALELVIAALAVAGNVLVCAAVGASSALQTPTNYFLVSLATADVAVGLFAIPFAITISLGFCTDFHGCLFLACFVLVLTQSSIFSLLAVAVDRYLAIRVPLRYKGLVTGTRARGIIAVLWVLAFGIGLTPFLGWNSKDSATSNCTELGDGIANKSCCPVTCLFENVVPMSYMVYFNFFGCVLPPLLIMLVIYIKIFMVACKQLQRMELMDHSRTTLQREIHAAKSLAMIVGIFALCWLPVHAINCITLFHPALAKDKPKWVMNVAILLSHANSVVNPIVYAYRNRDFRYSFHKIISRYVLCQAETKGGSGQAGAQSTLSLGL
As to the kind of experiment: Displacement of [3H]PSB-603 from recombinant mouse A2B adenosine receptor expressed in CHO cell membranes measured after 75 mins in presence of adenosine deaminase by liquid scintillation counting method.

The species named for test [3] is Mus musculus. As to the kind of experiment: Selectivity ratio of Ki for displacement of [3H]NECA from recombinant mouse A3 adenosine receptor expressed in CHO cell membranes to Ki for displacement of [3H]PSB-603 from recombinant mouse A2B adenosine receptor expressed in CHO cell membranes.
For test [4], the species on record is Mus musculus. As to the kind of experiment: Selectivity ratio of Ki for displacement of [3H]CCPA from recombinant mouse A1 adenosine receptor expressed in CHO cell membranes to Ki for displacement of [3H]PSB-603 from recombinant mouse A2B adenosine receptor expressed in CHO cell membranes.
Test [5] addresses T4, Adenosine receptor A1 (Mus musculus) (UniProt Q60612).
T4 sequence (whole entry): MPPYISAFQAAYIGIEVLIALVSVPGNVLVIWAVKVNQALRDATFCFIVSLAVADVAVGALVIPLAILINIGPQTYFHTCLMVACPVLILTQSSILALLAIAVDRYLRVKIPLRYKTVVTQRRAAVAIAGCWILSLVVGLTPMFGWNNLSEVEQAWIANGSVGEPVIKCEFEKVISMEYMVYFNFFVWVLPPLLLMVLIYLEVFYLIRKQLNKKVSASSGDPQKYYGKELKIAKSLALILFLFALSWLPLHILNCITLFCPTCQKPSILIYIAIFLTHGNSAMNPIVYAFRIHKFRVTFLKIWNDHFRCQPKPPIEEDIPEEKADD
As to the kind of experiment: Displacement of [3H]CCPA from recombinant mouse A1 adenosine receptor expressed in CHO cell membranes at 1 uM measured after 90 mins in presence of adenosine deaminase by liquid scintillation counting method relative to control.

Consider `CCCn1c(=O)c2[nH]c(-c3ccc(S(=O)(=O)N4CCN(c5ccc(Cl)cc5)CC4)cc3)nc2n(C)c1=O`, for which the results for the inhibition constant (Ki) on Adenosine receptor A3 and on Adenosine receptor A2b were more than 1000 nM and 8.34 nM, respectively. Moreover, the inhibition in test [1] was -0.833%. In addition, the Ratio Ki was 1.5 to 6 in test [2], more than 520 in the test filed under Homo sapiens and 180 in the test listed under Mus musculus [3].

`CCCn1c(=O)[nH]c2nc(-c3ccc(S(=O)(=O)N4CCN(c5ccc(Br)cc5)CC4)cc3)[nH]c2c1=O`: the Ki is more than 1000 nM on Adenosine receptor A3 and 0.131 nM at Adenosine receptor A2b. The inhibition worked out at 8% in test [1] and 29% in test [5]. In addition, the Ratio Ki in the test filed under Mus musculus [4] is more than 7630; in the test listed under Homo sapiens it was more than 12000; in the test listed under Mus musculus [3], more than 7630.

In the case of `CCCn1c(=O)[nH]c2nc(-c3ccc(S(=O)(=O)N4CCN(c5cccc(F)c5)CC4)cc3)[nH]c2c1=O`, the inhibitory constant (Ki) was more than 1000 nM on Adenosine receptor A3 and 0.926 nM on Adenosine receptor A2b. The results for the inhibition in test [1] and in test [5] were -2% and 46%, respectively. Further, the values for the Ratio Ki (in test [2]; in the test listed under Mus musculus [4]; in the test listed under Homo sapiens) were 1.5 to 6, more than 320 and more than 1580, respectively.
